Measured values as given in ChEMBL document CHEMBL1128473, “[(Biaryloxy)alkyl]isoxazoles: picornavirus inhibitors” (J Med Chem, 1995).
Values after ≈ are worked out from the molar mass of the structure shown.

Columns and labels:
Type in all cases: functional
Human rhinovirus sp. [1] = assay: Concentration inhibiting 50% of the serotypes tested to 50% of the viral concentration of untreated controls following 72 hr of exposure
Method in brief: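 Tissue culture infectious dose (TCID50) assay against a panel of 10 human rhinovirus serotypes. For each serotype, the viral concentration was compared with untreated controls after 72 h of compound exposure. MIC50 is the compound concentration at which half of the serotypes tested are reduced to 50% of the untreated-control viral concentration.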

Human rhinovirus sp. [2] = assay: Minimum inhibitory concentration on HRV serotype 81
Method in brief: (§1)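 Tested in a tissue culture infectious dose (TCID50) assay with 72 h compound exposure. Activity is read as the concentration that holds virus to 50% of the titer of untreated controls.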

Human rhinovirus sp. [3] = assay: Minimum inhibitory concentration on HRV serotype 85; method in brief: as §1
Human rhinovirus sp. [4] = assay: Minimum inhibitory concentration on HRV serotype 80; method in brief: as §1
Human rhinovirus sp. [5] = assay: Minimum inhibitory concentration on HRV serotype 90; method in brief: as §1
Human rhinovirus sp. [6] = assay: Minimum inhibitory concentration on HRV serotype 36
Human rhinovirus sp. [7] = assay: Minimum inhibitory concentration on HRV serotype 51
Human rhinovirus sp. [8] = assay: Minimum inhibitory concentration on HRV serotype 25
Human rhinovirus sp. [9] = assay: Minimum inhibitory concentration on HRV serotype 88; method in brief: as §1
Human rhinovirus sp. [10] = assay: Minimum inhibitory concentration on HRV serotype 29
Human rhinovirus sp. [11] = assay: Minimum inhibitory concentration on HRV serotype 22
Human rhinovirus sp. [12] = assay: Minimum inhibitory concentration on HRV serotype 34
Human rhinovirus sp. [13] = assay: Minimum inhibitory concentration on HRV serotype 66
Human rhinovirus sp. [14] = assay: Minimum inhibitory concentration on HRV serotype 92; method in brief: as §1
Human rhinovirus sp. [15] = assay: Minimum inhibitory concentration on HRV serotype 50
Human rhinovirus sp. [16] = assay: Minimum inhibitory concentration on HRV serotype 35
Human rhinovirus sp. [17] = assay: Minimum inhibitory concentration on HRV serotype 53
Human rhinovirus sp. [18] = assay: Minimum inhibitory concentration on HRV serotype 19
Human rhinovirus sp. [19] = assay: Minimum inhibitory concentration on HRV serotype 28
Human rhinovirus sp. [20] = assay: Minimum inhibitory concentration on HRV serotype 33
Human rhinovirus sp. [21] = assay: Minimum inhibitory concentration on HRV serotype 68
Human rhinovirus sp. [22] = assay: Minimum inhibitory concentration on HRV serotype 75
Human rhinovirus sp. [23] = assay: Minimum inhibitory concentration on HRV serotype 32
Human rhinovirus sp. [24] = assay: Minimum inhibitory concentration on HRV serotype 71
Human rhinovirus sp. [25] = assay: Minimum inhibitory concentration on HRV serotype 73
Human rhinovirus sp. [26] = assay: Minimum inhibitory concentration on HRV serotype 9; method in brief: as §1
Human rhinovirus sp. [27] = assay: Minimum inhibitory concentration on HRV serotype 1B
Human rhinovirus sp. [28] = assay: Minimum inhibitory concentration on HRV serotype 100
Human rhinovirus sp. [29] = assay: Minimum inhibitory concentration on HRV serotype 67
Human rhinovirus sp. [30] = assay: Minimum inhibitory concentration on HRV serotype 24
Human rhinovirus sp. [31] = assay: Minimum inhibitory concentration on HRV serotype 38
Human rhinovirus sp. [32] = assay: Minimum inhibitory concentration on HRV serotype 56
Human rhinovirus sp. [33] = assay: Minimum inhibitory concentration on HRV serotype 43
Human rhinovirus sp. [34] = assay: Minimum inhibitory concentration on HRV serotype 64
Human rhinovirus sp. [35] = assay: Minimum inhibitory concentration on HRV serotype 84; method in brief: as §1
Human rhinovirus sp. [36] = assay: Minimum inhibitory concentration on HRV serotype 11
Human rhinovirus sp. [37] = assay: Minimum inhibitory concentration on HRV serotype 46
Human rhinovirus sp. [38] = assay: Minimum inhibitory concentration on HRV serotype 23
Human rhinovirus sp. [39] = assay: Minimum inhibitory concentration on HRV serotype 49
Human rhinovirus sp. [40] = assay: Minimum inhibitory concentration on HRV serotype 39
Human rhinovirus sp. [41] = assay: Minimum inhibitory concentration on HRV serotype 63
Human rhinovirus sp. [42] = assay: Minimum inhibitory concentration on HRV serotype 58
Human rhinovirus sp. [43] = assay: Minimum inhibitory concentration on HRV serotype 15
Human rhinovirus sp. [44] = assay: Minimum inhibitory concentration on HRV serotype 2
Human rhinovirus sp. [45] = assay: Minimum inhibitory concentration on HRV serotype 7
Human rhinovirus sp. [46] = assay: Minimum inhibitory concentration on HRV serotype 62
Human rhinovirus sp. [47] = assay: Minimum inhibitory concentration on HRV serotype 78; method in brief: as §1
Human rhinovirus sp. [48] = assay: Minimum inhibitory concentration on HRV serotype 96; method in brief: as §1
Human rhinovirus sp. [49] = assay: Minimum inhibitory concentration on HRV serotype 61
Human rhinovirus sp. [50] = assay: Minimum inhibitory concentration on HRV serotype 79; method in brief: as §1
Human rhinovirus sp. [51] = assay: Minimum inhibitory concentration on HRV serotype 47
Human rhinovirus sp. [52] = assay: Minimum inhibitory concentration on HRV serotype 21
Human rhinovirus sp. [53] = assay: Minimum inhibitory concentration on HRV serotype 30
Human rhinovirus sp. [54] = assay: Minimum inhibitory concentration on HRV serotype 40
Human rhinovirus sp. [55] = assay: Minimum inhibitory concentration on HRV serotype 76; method in brief: as §1
Human rhinovirus sp. [56] = assay: Minimum inhibitory concentration on HRV serotype 57
Human rhinovirus sp. [57] = assay: Minimum inhibitory concentration on HRV serotype 1A
Human rhinovirus sp. [58] = assay: Minimum inhibitory concentration on HRV serotype 44
Human rhinovirus sp. [59] = assay: Minimum inhibitory concentration on HRV serotype T39; method in brief: as §1
Human rhinovirus sp. [60] = assay: Minimum inhibitory concentration on HRV serotype 82; method in brief: as §1
Human rhinovirus sp. [61] = assay: Minimum inhibitory concentration on HRV serotype 89; method in brief: as §1
Human rhinovirus sp. [62] = assay: Minimum inhibitory concentration on HRV serotype 55
Human rhinovirus sp. [63] = assay: Minimum inhibitory concentration on HRV serotype 16
Human rhinovirus sp. [64] = assay: Minimum inhibitory concentration on HRV serotype 20
Human rhinovirus sp. [65] = assay: Minimum inhibitory concentration on HRV serotype 83; method in brief: as §1

SMILES: Cc1cc(CCCOc2c(C)cc(-c3ccc([N+](=O)[O-])cc3)cc2C)on1
- MIC50 (Human rhinovirus sp. [1]): 0.76 µM (≈ 0.278 µg/mL)

SMILES: Cc1cc(CCCOc2c(C)cc(-c3cccc(C#N)c3)cc2C)on1
- MIC50 (Human rhinovirus sp. [1]): > 8.9 µM

SMILES: Cc1cc(CCCOc2c(C)cc(-c3ccc(F)c(F)c3)cc2C)on1
- MIC50 (Human rhinovirus sp. [1]): 0.16 µM (≈ 0.0572 µg/mL)

SMILES: Cc1cc(CCCOc2c(C)cc(-c3ccc(F)cc3)cc2C)on1
- MIC (Human rhinovirus sp. [2]): 0.125 µg/mL (≈ 0.368 µM)
- MIC (Human rhinovirus sp. [3]): 0.02 µg/mL (≈ 0.0589 µM)
- MIC (Human rhinovirus sp. [4]): 0.031 µg/mL (≈ 0.0913 µM)
- MIC (Human rhinovirus sp. [5]): 0.024 µg/mL (≈ 0.0707 µM)
- MIC (Human rhinovirus sp. [6]): 0.009 µg/mL (≈ 0.0265 µM)
- MIC (Human rhinovirus sp. [7]): 0.009 µg/mL (≈ 0.0265 µM)
- MIC (Human rhinovirus sp. [8]): 0.077 µg/mL (≈ 0.227 µM)
- MIC (Human rhinovirus sp. [9]): 0.006 µg/mL (≈ 0.0177 µM)
- MIC (Human rhinovirus sp. [10]): 0.03 µg/mL (≈ 0.0884 µM)
- MIC (Human rhinovirus sp. [11]): 0.02 µg/mL (≈ 0.0589 µM)
- MIC (Human rhinovirus sp. [12]): 0.02 µg/mL (≈ 0.0589 µM)
- MIC (Human rhinovirus sp. [13]): 0.161 µg/mL (≈ 0.474 µM)
- MIC (Human rhinovirus sp. [14]): 0.014 µg/mL (≈ 0.0412 µM)
- MIC (Human rhinovirus sp. [15]): 0.04 µg/mL (≈ 0.118 µM)
- MIC (Human rhinovirus sp. [16]): 0.021 µg/mL (≈ 0.0619 µM)
- MIC (Human rhinovirus sp. [17]): 0.889 µg/mL (≈ 2.62 µM)
- MIC (Human rhinovirus sp. [18]): 0.03 µg/mL (≈ 0.0884 µM)
- MIC (Human rhinovirus sp. [19]): 0.14 µg/mL (≈ 0.412 µM)
- MIC (Human rhinovirus sp. [20]): 0.019 µg/mL (≈ 0.056 µM)
- MIC (Human rhinovirus sp. [21]): 0.009 µg/mL (≈ 0.0265 µM)
- MIC (Human rhinovirus sp. [22]): 0.037 µg/mL (≈ 0.109 µM)
- MIC (Human rhinovirus sp. [23]): 0.098 µg/mL (≈ 0.289 µM)
- MIC (Human rhinovirus sp. [24]): 0.025 µg/mL (≈ 0.0737 µM)
- MIC (Human rhinovirus sp. [25]): 0.049 µg/mL (≈ 0.144 µM)
- MIC (Human rhinovirus sp. [26]): 0.08 µg/mL (≈ 0.236 µM)
- MIC (Human rhinovirus sp. [27]): 0.024 µg/mL (≈ 0.0707 µM)
- MIC (Human rhinovirus sp. [28]): 0.12 µg/mL (≈ 0.354 µM)
- MIC (Human rhinovirus sp. [29]): 0.118 µg/mL (≈ 0.348 µM)
- MIC (Human rhinovirus sp. [30]): 0.036 µg/mL (≈ 0.106 µM)
- MIC (Human rhinovirus sp. [31]): 0.015 µg/mL (≈ 0.0442 µM)
- MIC (Human rhinovirus sp. [32]): 0.038 µg/mL (≈ 0.112 µM)
- MIC (Human rhinovirus sp. [33]): 0.072 µg/mL (≈ 0.212 µM)
- MIC (Human rhinovirus sp. [34]): 0.07 µg/mL (≈ 0.206 µM)
- MIC (Human rhinovirus sp. [35]): 0.042 µg/mL (≈ 0.124 µM)
- MIC (Human rhinovirus sp. [36]): 0.007 µg/mL (≈ 0.0206 µM)
- MIC (Human rhinovirus sp. [37]): 0.058 µg/mL (≈ 0.171 µM)
- MIC (Human rhinovirus sp. [38]): 0.046 µg/mL (≈ 0.136 µM)
- MIC (Human rhinovirus sp. [39]): 0.037 µg/mL (≈ 0.109 µM)
- MIC (Human rhinovirus sp. [40]): 0.078 µg/mL (≈ 0.23 µM)
- MIC (Human rhinovirus sp. [41]): 0.139 µg/mL (≈ 0.41 µM)
- MIC (Human rhinovirus sp. [42]): 0.013 µg/mL (≈ 0.0383 µM)
- MIC (Human rhinovirus sp. [43]): 0.492 µg/mL (≈ 1.45 µM)
- MIC (Human rhinovirus sp. [44]): 0.009 µg/mL (≈ 0.0265 µM)
- MIC (Human rhinovirus sp. [45]): 0.006 µg/mL (≈ 0.0177 µM)
- MIC (Human rhinovirus sp. [46]): 0.154 µg/mL (≈ 0.454 µM)
- MIC (Human rhinovirus sp. [47]): 0.018 µg/mL (≈ 0.053 µM)
- MIC (Human rhinovirus sp. [48]): 0.031 µg/mL (≈ 0.0913 µM)
- MIC (Human rhinovirus sp. [49]): 0.024 µg/mL (≈ 0.0707 µM)
- MIC (Human rhinovirus sp. [50]): 0.056 µg/mL (≈ 0.165 µM)
- MIC (Human rhinovirus sp. [51]): 0.021 µg/mL (≈ 0.0619 µM)
- MIC (Human rhinovirus sp. [52]): 0.009 µg/mL (≈ 0.0265 µM)
- MIC (Human rhinovirus sp. [53]): 0.028 µg/mL (≈ 0.0825 µM)
- MIC (Human rhinovirus sp. [54]): 0.033 µg/mL (≈ 0.0972 µM)
- MIC (Human rhinovirus sp. [55]): 0.009 µg/mL (≈ 0.0265 µM)
- MIC (Human rhinovirus sp. [56]): 0.024 µg/mL (≈ 0.0707 µM)
- MIC (Human rhinovirus sp. [57]): 0.155 µg/mL (≈ 0.457 µM)
- MIC (Human rhinovirus sp. [58]): 0.033 µg/mL (≈ 0.0972 µM)
- MIC50 (Human rhinovirus sp. [1]): 0.11 µM (≈ 0.0373 µg/mL)
- MIC (Human rhinovirus sp. [59]): 0.035 µg/mL (≈ 0.103 µM)
- MIC (Human rhinovirus sp. [60]): 0.187 µg/mL (≈ 0.551 µM)
- MIC (Human rhinovirus sp. [61]): 0.012 µg/mL (≈ 0.0354 µM)
- MIC (Human rhinovirus sp. [62]): 0.003 µg/mL (≈ 0.00884 µM)
- MIC (Human rhinovirus sp. [63]): 0.058 µg/mL (≈ 0.171 µM)
- MIC (Human rhinovirus sp. [64]): 0.019 µg/mL (≈ 0.056 µM)
- MIC (Human rhinovirus sp. [65]): 0.004 µg/mL (≈ 0.0118 µM)

SMILES: Cc1cc(CCCOc2c(C)cc(-c3ccc(C#N)cc3)cc2C)on1
- MIC50 (Human rhinovirus sp. [1]): 0.26 µM (≈ 0.0901 µg/mL)
